In series [1] the target is HDAC1 (Homo sapiens, UniProt Q13547). In words: HDAC inhibitory assay, HDAC1. In kind it is biochemical.
Series [2] deals with T1, HDAC6 (Homo sapiens, UniProt Q9UBN7).
T1 sequence (Q9UBN7 1-1215): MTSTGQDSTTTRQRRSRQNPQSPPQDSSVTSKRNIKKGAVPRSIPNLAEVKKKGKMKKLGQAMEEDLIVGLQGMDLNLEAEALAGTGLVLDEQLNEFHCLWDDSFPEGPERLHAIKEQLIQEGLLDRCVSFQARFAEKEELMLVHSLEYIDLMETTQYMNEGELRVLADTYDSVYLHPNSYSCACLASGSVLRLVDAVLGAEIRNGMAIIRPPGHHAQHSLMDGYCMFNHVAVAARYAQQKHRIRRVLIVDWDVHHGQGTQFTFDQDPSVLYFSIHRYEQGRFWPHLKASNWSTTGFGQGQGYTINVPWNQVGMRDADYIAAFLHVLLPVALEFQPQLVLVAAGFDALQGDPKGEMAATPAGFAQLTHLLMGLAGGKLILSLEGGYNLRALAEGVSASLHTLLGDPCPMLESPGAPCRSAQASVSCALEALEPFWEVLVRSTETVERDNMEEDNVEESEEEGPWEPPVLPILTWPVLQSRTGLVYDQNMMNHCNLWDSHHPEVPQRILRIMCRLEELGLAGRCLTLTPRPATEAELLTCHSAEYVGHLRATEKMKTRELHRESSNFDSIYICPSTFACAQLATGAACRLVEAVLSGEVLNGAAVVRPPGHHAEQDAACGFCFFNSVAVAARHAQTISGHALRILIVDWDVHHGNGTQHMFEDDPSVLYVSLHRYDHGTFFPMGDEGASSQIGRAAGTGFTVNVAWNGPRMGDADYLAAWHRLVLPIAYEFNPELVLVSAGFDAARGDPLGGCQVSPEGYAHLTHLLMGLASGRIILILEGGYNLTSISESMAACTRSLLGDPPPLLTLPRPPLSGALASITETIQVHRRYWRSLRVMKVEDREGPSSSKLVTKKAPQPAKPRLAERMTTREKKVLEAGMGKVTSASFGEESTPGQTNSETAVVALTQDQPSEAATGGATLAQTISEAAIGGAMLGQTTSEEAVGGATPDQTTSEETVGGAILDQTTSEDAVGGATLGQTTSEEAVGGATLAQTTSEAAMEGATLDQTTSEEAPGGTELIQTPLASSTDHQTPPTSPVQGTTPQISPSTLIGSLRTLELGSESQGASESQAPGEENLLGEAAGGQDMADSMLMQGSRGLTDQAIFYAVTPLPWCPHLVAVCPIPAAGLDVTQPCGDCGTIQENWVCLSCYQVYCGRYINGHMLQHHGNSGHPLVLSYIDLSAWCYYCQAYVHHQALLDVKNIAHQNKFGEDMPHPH
The experiment in a line: HDAC inhibitory assay, HDAC6. It counts as biochemical.

In series [3] the test system is HepG2. In words: In vitro anti-proliferation assay. It counts as cell-based.
The test system of series [4] is acetylated H3/H4. In words: Western blot of acetylated histone levels in HepG2 cells. It counts as cell-based. The following applies: HepG2, 0.2, 0.5 µM, 24 h. A digest of the protocol: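 HepG2 cells were exposed to the test compound for 24 h, then lysed in RIPA buffer with protease inhibitors (10 min on ice) and centrifuged at 4 °C. Protein was measured by BCA, and equal amounts were denatured at 100 °C for 5 min. Blots were run on 10–15% SDS-PAGE and transferred to PVDF. Anti-acetyl-H3 was used at 1:1000, overnight at 4 °C, then HRP secondary antibody for 1 h at room temperature, with ECL detection. Bands were quantified against β-actin; mean ± SD of three separate experiments.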

Series [5] concerns HepG2 cells. In words: Colony formation assay. It counts as cell-based. The following applies: HepG2, 14 days. The essentials: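 HepG2 cells were plated at 1000 per well in 6-well plates. After 24 h they were treated with a range of concentrations, with the medium refreshed every other day, and kept in fresh medium for 10–14 days. Colonies were fixed in methanol for 15 min, stained with 0.5% crystal violet for 15 min, photographed and counted manually.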

In series [6] the test system is HepG2 cells. The experiment in a line: Cell cycle analysis by flow cytometry. Particulars: HepG2, 0.5μM; for G2/M: control 25.34%; for S: control 32.99%; for G0/G1: control 41.67%. It counts as cell-based.
Series [7] has as its system CDK4 and Cyclin D1. The experiment in a line: Western blot of cell cycle regulators. It counts as cell-based. Particulars: HepG2, 24 h. The essentials: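 For the immunoblot, HepG2 cells were treated at several concentrations for 24 h and lysed in RIPA buffer with protease inhibitors. Equal BCA-quantified protein was boiled for 5 min and resolved on 10–15% SDS-PAGE, then transferred to PVDF. Blots were blocked in 5% milk, incubated with primary antibody overnight at 4 °C and HRP secondary for 1 h, and detected by ECL. Band densities were quantified, with β-actin as loading control.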

Series [8] concerns HepG2 cells. In words: Annexin V-FITC/PI apoptosis analysis. In kind it is cell-based. The following applies: 48 h.
In series [9] the test system is Cl-PARP, Cl-caspase 3. In words: Western blot of apoptotic proteins. It counts as cell-based. Particulars: HepG2, 24 h. A digest of the protocol: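 Treated HepG2 lysates (24 h exposure, RIPA buffer with protease inhibitors, BCA-normalised) were denatured at 100 °C for 5 min and run on 10–15% SDS-PAGE, then transferred to PVDF. Membranes were blocked in 5% milk, with primary antibody overnight at 4 °C and HRP secondary for 1 h at room temperature, and developed by ECL. Band intensity was normalised to β-actin; mean ± SD of three separate experiments.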

In series [10] the test system is HepG2 cells. The experiment in a line: Reactive oxygen species. The following applies: HepG2, 24 h. In kind it is cell-based.
For series [11], the system named is γH2AX. In words: γH2AX immunofluorescence assay. It counts as cell-based. Particulars: HepG2, 24 h, in comparison to SAHA. The essentials:
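HepG2 cells were grown on coverslips at 1 × 10^5 per well and treated over a concentration range for 24 h. Cells were fixed in 4% formaldehyde, then blocked and permeabilised in PBS-BSA with 0.3% Triton X-100 for 15 min at room temperature. Anti-γH2AX was applied overnight at 4 °C, then goat anti-rabbit IgG (1:500) for 30 min at room temperature. Nuclei were counterstained with DAPI and imaged by confocal microscopy.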

Series [12] relates to HepG2 cells. In words: Lactate dehydrogenase. It counts as cell-based. Particulars: HepG2, 24 h. The essentials: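 HepG2 cells were seeded at 1 × 10^4 per well and exposed to a range of test compound concentrations for 24 h. Culture supernatant was mixed with LDH detection reagent and kept 30 min in the dark at ambient temperature. OD was read at 490 nm, with each sample in triplicate.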

The subject of series [13] is GSDME-N, Cl-caspase3. The experiment in a line: Western blot of pyroptosis markers. It counts as cell-based. Particulars: HepG2, 24 h. The essentials:
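HepG2 cells were treated 24 h at the indicated concentrations, then lysed in RIPA with protease inhibitors (10 min on ice, 4 °C spin). Protein was measured by BCA, and equal amounts were boiled 5 min at 100 °C, run on 10–15% SDS-PAGE and transferred to PVDF. Membranes were blocked in 5% milk, probed with primaries overnight at 4 °C, then HRP secondary 1 h at room temperature. Detection was by ECL, with densitometry against β-actin; data are mean ± SD of three experiments.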

The test system of series [14] is HepG2 xenografts. The experiment in a line: HepG2 xenograft model. It counts as in vivo, BALB/c nude mice. A digest of the protocol:
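Male BALB/c nude mice, 5–6 weeks old, were housed under SPF conditions (25 °C, 65% humidity, 12-h light/dark). They were implanted subcutaneously with 1 × 10^6 HepG2 cells. […] Excised tumors were immunostained for Ac-H3, Ac-H4, cleaved caspase-3, GSDME-N and Ki67, then image-scored over 5 fields.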

Chain of HDAC1 (Q13547 whole entry): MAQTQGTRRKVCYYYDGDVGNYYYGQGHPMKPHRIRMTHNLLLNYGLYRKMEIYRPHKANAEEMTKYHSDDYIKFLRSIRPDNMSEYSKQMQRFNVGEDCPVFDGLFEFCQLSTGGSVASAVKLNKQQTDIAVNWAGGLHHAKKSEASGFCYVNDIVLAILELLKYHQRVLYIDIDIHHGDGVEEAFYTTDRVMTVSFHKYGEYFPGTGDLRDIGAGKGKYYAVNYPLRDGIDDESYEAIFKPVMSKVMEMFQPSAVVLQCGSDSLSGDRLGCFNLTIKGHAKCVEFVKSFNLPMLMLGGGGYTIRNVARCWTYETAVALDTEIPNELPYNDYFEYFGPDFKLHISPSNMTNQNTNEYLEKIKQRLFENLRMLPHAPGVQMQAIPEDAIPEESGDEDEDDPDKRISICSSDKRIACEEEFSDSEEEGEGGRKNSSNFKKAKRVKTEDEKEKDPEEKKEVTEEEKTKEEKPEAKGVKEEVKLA

Take `COc1ccc(N(Cc2csc(-c3ccccc3)n2)C(=O)CCCCCC(=O)NO)cc1` [Compound 15a, N^1-hydroxy-N^7-(4-methoxyphenyl)-N^7-((2-phenyl-4-thiazolyl)methyl)heptanediamide]: in [1], the “HDAC1 inhibitory activity relative to SAHA” value is listed as “tenfold better”. In addition, in series [2], the “HDAC6 inhibitory activity relative to SAHA” value is “eightfold better”. The “antiproliferative activity, times higher than SAHA” value in [3] was around 25 times. In series [4], the “level of acetyl-H3 and H4” value was “increased the level of acetyl-H3 and H4 in a dose-dependent manner”. For the same compound, the colony formation result in series [5] is on record as “suppress the formation of colonies in a dose-dependent manner”. Further, in series [6], the G2/M was found to be 22.85%, the S is listed as 13.72% and the G0/G1 came out at 61.42%. Also, the “levels of CDK4 and Cyclin D1” value in series [7] was “significantly reduced the levels of CDK4 and Cyclin D1 in a dose-dependent manner”. Besides, the “apoptosis of HepG2 cells” value in series [8] (0.2 µM) was found to be 28.2%. In [8] (0.5 µM), the “apoptosis of HepG2 cells” value was 46.5%. Besides, in series [9], the “expression of Cl-PARP, Cl-caspase 3” value is reported as “upregulate the expression of Cl-PARP, Cl-caspase 3 in a dose-dependent manner”. The ROS levels result in series [10] is on record as “dose-dependently increased”. Moreover, the “nuclear γH2AX levels” value in [11] is on record as “induce γH2AX expression at a much lower concentration range”. In [12], the LDH release entry is reported as “markedly increased”. In [13], the “GSDME N-terminal fragment level” value was “elevated levels of the N-terminal fragment of gasdermin E (GSDME)” and the “levels of active caspase-3” value is given as “elevated”. Besides, the tumor growth inhibition entry in series [14] (10 mg/kg, ip, every two days, three weeks) is on record as “superior inhibition observed at 10 mg/kg compared to that of SAHA”. For the same compound, in series [14] (IHC at end of treatment), the “Ac-H3/H4, Cl-caspase3 and GSDME-N in tumor tissues” value is “induced the increase of Ac- H3/H4”; the “Ki67 immunostaining of tumor tissues” value is recorded as “dose-dependent reduction in Ki67 immunostaining”.
In the case of `COc1ccc(N(Cc2csc(-c3ccc(C)cc3)n2)C(=O)CCCCCC(=O)NO)cc1` [Compound 15d, N^1-hydroxy-N^7-(4-methoxyphenyl)-N^7-((2-(4-tolyl)-4-thiazolyl)methyl)heptanediamide], the “HDAC1 inhibitory activity relative to SAHA” value in series [1] is given as “tenfold better”. In [2], the “HDAC6 inhibitory activity relative to SAHA” value is reported as “eightfold better”. In addition, in [3], the “antiproliferative activity, times higher than SAHA” value is around 15 times. Also, the “level of acetyl-H3 and H4” value in series [4] was “increased the level of acetyl-H3 and H4 in a dose-dependent manner”. For the same compound, in series [5], the colony formation entry is listed as “suppress the formation of colonies in a dose-dependent manner”. Also, in series [6], the G2/M is given as 24.34%, the S is given as 18.3% and the G0/G1 is 57.36%. In series [7], the “levels of CDK4 and Cyclin D1” value is “significantly reduced the levels of CDK4 and Cyclin D1 in a dose-dependent manner”. Further, the “apoptosis of HepG2 cells” value in series [8] (0.2 µM) is 30%. Besides, the “apoptosis of HepG2 cells” value in series [8] (0.5 µM) is given as 41.9%. Further, the “expression of Cl-PARP, Cl-caspase 3” value in series [9] is reported as “upregulate the expression of Cl-PARP, Cl-caspase 3 in a dose-dependent manner”. The ROS levels entry in series [10] is “dose-dependently increased”. Further, in series [11], the “nuclear γH2AX levels” value is “induce γH2AX expression at a much lower concentration range”. Moreover, in series [12], the LDH release entry is “markedly increased”. In series [13], the “GSDME N-terminal fragment level” value is listed as “elevated levels of the N-terminal fragment of gasdermin E (GSDME)” and the “levels of active caspase-3” value is recorded as “elevated”.

The record behind these values is PMC12238359 (Scientific Reports, 2025).
